Screens: PubChem BioAssay, several laboratories
ATG4B inh – inhibitors of human ATG4B cysteine protease; ATG4B cleavage of LC3-PLA2, NBD-HPC fluorescence, 1 h; Q9Y4P1; actives 0.51% (n = 340,000); AID 504462; inhibition, % at 8.33 µM
Target sequence (Q9Y4P1 whole entry, looked up): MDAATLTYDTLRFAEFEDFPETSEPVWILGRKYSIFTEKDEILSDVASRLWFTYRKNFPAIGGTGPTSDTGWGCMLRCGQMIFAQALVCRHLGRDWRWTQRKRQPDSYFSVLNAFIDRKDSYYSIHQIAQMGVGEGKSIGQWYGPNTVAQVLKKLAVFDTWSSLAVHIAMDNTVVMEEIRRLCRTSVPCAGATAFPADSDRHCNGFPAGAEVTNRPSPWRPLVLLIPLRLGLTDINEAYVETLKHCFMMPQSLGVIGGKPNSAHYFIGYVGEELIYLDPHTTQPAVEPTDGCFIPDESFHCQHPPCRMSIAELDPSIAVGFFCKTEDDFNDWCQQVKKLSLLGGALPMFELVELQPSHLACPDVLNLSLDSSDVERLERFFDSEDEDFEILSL
Rpn11 inh – blocks the human proteasome subunit Rpn11 | inhibition, % at 20 µM | AID 588493 | actives 0.59% (n = 360,000) | human 26S proteasome, Ub4-pepOG fluorescence polarization; 20S core pre-blocked with epoxomicin;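 active = inhibition at 20 µM, scaled to each plate's controls, above about 33%, limit read from the data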
SENP1 FRET inh – inhibitors of human SENP1 SUMO protease catalytic domain; Q9P0U3; recombinant SENP1 catalytic domain, CyPet-SUMO1-YPet FRET cleavage; inhibition, % at 10 µM; actives 0.21% (n = 360,000);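 active = inhibition at least 30% at 10 µM, raw YFP signal under a set limit, fluorescence ratio 0.5 to 1.5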;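 note: 0% = enzyme with DMSO and 100% = no enzyme wells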
Target sequence (Q9P0U3 419-644 limits assumed): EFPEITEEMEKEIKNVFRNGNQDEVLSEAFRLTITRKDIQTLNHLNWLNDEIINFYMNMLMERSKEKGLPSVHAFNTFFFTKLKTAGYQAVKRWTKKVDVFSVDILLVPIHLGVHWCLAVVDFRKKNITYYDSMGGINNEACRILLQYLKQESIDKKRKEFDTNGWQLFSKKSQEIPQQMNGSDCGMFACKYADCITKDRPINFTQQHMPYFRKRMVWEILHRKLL
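system = hSENP1 catalytic domain, recombinant | reagent = SFCypet-SUMO1-SFYpet substrate at 25 nM | doses = one dose per compound, 10 µM, 0.5% DMSO | incubation = enzyme reaction for 50 min at room temperature, dark | measured by = FRET, CFP and YFP emission | controls = no-enzyme low, enzyme-DMSO high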
CSN deneddyl inh – CSN deneddylation inhibition; Q92905; Purified CSN, SCF-Nedd8-OG deneddylation, fluorescence polarization; inhibition, % at 12.5 µM; actives 0.38% (n = 360,000);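 active = pattern-corrected inhibition above about 35%, with an unprinted fluorescence ratio check between 0.5 and 1.5, limit read from the data, passing the limit was not always enough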;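 note: 0% = enzyme with substrate and 100% = substrate without enzyme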
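Schedule: reaction 90 min, room temperature / Assay system: HEK293T-derived human Csn5 enzyme / Input: Csn5 at 0.24 nM final / Measure: inhibition of Csn5 cleavage, % / Control set: substrate-only high control, full reaction low control / Technique: fluorescence polarization of the substrate / Buffer or medium: Tris/NaCl/DTT buffer, pH 7.5 / Reagent: SCFSkp2-Nedd8OG substrate at 10 nM final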
HNF4A DNA FP – change in binding of human HNF4 alpha to DNA; HNF4a-FITC DNA binding, fluorescence polarization, 1 h; activity change, % at 10 µM; actives 0.3% (n = 360,000); AID 1224865; in the data active = activity change above about 30%, passing the limit was not always enough
TPT1 inh – inhibitors of Candida albicans tRNA 2'-phosphotransferase TPT1; actives 0.81% (n = 300,000); recombinant caTPT1, FP RNA substrate dephosphorylation; AID 1962; inhibition, % at 5 µM;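 active = inhibition above the mean of all tested compounds plus 3 SD, set per screening campaign, cut at about 24% in these data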;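 note: plate controls were DMSO alone for no effect and ferristatin control at 100 nM for full effect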
Rpn11 inh conf – Rpn11 inhibition confirmation, single concentration; AID 602318; actives 29% (n = 1,900); inhibition, % at 20 µM; purified human 26S proteasome, Ub4-pepOG fluorescence polarization; proteasome pretreated with epoxomicin; shares compounds with Rpn11 inh
MMP-2 counter-1 – blocks human MMP-2, flagging nonselective RPN11 hits; shares compounds with Rpn11 inh; recombinant MMP-2, FRET peptide cleavage fluorescence; inhibition, % at 20 µM; actives 4% (n = 1,900); AID 602330;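 note: human MMP-2 activated beforehand with APMA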
Thrombin inh – counter-screen for RPN11 inhibitors: inhibition of bovine thrombin; shares compounds with Rpn11 inh; bovine thrombin cleavage of Ub4-pepOG, fluorescence polarization; inhibition, % at 20 µM; actives 13% (n = 1,900);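 active = mean inhibition at least 40% at 20 µM, or signal 3 deviations below plate average, so some actives read negative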;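 note: plate controls were thrombin with DMSO for no effect and buffer wells lacking thrombin for full effect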
CSN5 deneddyl – validation of inhibitors of human CSN-mediated cullin deneddylation. AID 720654. shares compounds with CSN deneddyl inh. actives 62% (n = 540). inhibition, % at 16.6 µM. Csn5 deneddylation of SCF-Nedd8OG, fluorescence polarization, 90 min; in the data active = inhibition above about 50%;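 note: 0% = DMSO with enzyme and 100% = no enzyme wells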
MMP-2 counter-2 – MMP-2 (human) inhibition, counter-screen for CSN hits. actives 33% (n = 540). shares compounds with CSN deneddyl inh. AID 720655. recombinant MMP-2, FRET substrate fluorescence, 60 min. inhibition, % at 16.6 µM;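 active = corrected plate-normalized z-score of 5 or more, or -5 or less, or inhibition of 15% or more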;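 note: plate controls were DMSO wells with enzyme for no effect and buffer wells lacking MMP-2 for full effect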
Thrombin cntr – blocks bovine thrombin in a CSN deneddylation counter-screen; shares compounds with CSN deneddyl inh; bovine thrombin cleavage of Ub4-pepOG, fluorescence polarization; inhibition, % at 16.6 µM; actives 49% (n = 540);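 active = inhibition at or above a set limit, with a fluorescence interference ratio between 0.5 and a set maximum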
Numbers without * were called inactive; . = no result given; + = active, no number. Most compounds without a hit are left out; they make up all but 2% or so of the library. Cut-off read from the data, not from the text of the source, unless noted: active = inhibition above about 40%; inactive = the rest.

SMILES | ATG4B inh | Rpn11 inh | SENP1 FRET inh | CSN deneddyl inh | HNF4A DNA FP | TPT1 inh | Rpn11 inh conf | MMP-2 counter-1 | Thrombin inh | CSN5 deneddyl | MMP-2 counter-2 | Thrombin cntr
O=C(/C=C/c1ccco1)Nc1cccc(C(=O)Nc2ccccc2C(=O)O)c1 | 33 | 70* | -8 | 42* | -32 | 5 | 57* | -14 | 31 | 54* | 6 | 12
O=C(N/N=C/c1cc(Cl)ccc1O)c1ccc(Br)cc1 | 5 | 166* | -26 | 44* | -2 | 13 | 177* | 9 | 16 | 32 | 39* | 16*
CCCC12CN3CCN(CC(C3)/C1=N\NC(=O)c1ccc(C(C)(C)C)cc1)C2 | -5 | -15 | -1 | -5 | -1 | 1 | . | . | . | . | . | .
Cc1ccc(Cn2c(C(C)Nc3nc(-c4ccc(C)cc4)cs3)nc3cc(Cl)c(Cl)cc32)cc1 (stereo not given) | 1 | 71* | 4 | 38* | -44 | 9 | 65* | 51* | -41 | 55* | 15* | 8
Cc1c2cc[n+](CCN3CCCCC3)cc2c(C)c2c1[nH]c1ccc(O)cc12 | -6 | 90* | -10 | 100* | 49 | . | 69* | 42* | 20 | -31 | 93* | 40*
O=C(CNc1n[nH]c(=O)[nH]c1=O)N/N=C/C1CC=CCC1 (stereo not given) | 5 | 4 | 1 | -2 | 1 | -3 | . | . | . | . | . | .
O=C(Nc1ccc(C2=NCCN2)cc1)c1ccc(C(=O)Nc2ccc(C3=NCCN3)cc2)c([N+](=O)[O-])c1 | 12 | 73* | -15 | 117* | 76 | -1 | 35 | 61* | -21 | -40 | 86* | -1
CCOC(=O)c1sc2nc3c(SCC(=O)O)cc(C(=O)c4ccccc4O)cn3c(=O)c2c1C | 13 | 100* | -34 | 47* | -64 | 3 | 45* | 12 | + | 109* | 22* | -28
O=Cc1cn(-c2ccccc2)nc1-c1cc2cc(O)ccc2oc1=O | 10 | 111* | -32 | 84* | -10 | 7 | 42* | 13 | 34 | -19 | 5 | 15
COCCCNC(=O)C[C@@H]1C[C@@]2(C(=O)OC)CCCCC=C2N(CCC2=CCCCC2)C1=O | . | . | 1 | -2 | 2 | . | . | . | . | . | . | .
CS(=O)(=O)C1=NSC2=NC(=O)/C(=C\c3cccn3-c3ccc(Cl)cc3)C(=N)N21 | 5 | 47* | -20 | 100* | 8 | 6 | 77* | 39 | 120* | -75 | 26* | 50*
CCOC(=O)C1=C(COC(=O)c2ccccc2OC(F)F)NC(=O)NC1C (stereo not given) | -3 | -3 | 3 | -5 | 2 | 0 | . | . | . | . | . | .
CCN(CC)CCOC(=O)c1ccc(N/C=C(/C#N)c2nc(-c3ccc(OC)c(OC)c3)cs2)cc1 | -23 | 95* | -28 | 126* | 207 | 2 | 70* | -93 | 57* | -30 | -42* | 14
O=C1NN(c2ccc(Cl)cc2)C(=O)/C1=C\c1ccc(-c2cccc(C(=O)O)c2)o1 | 28 | 104* | -72 | 36* | -20 | . | 142* | 17 | 12 | 46 | 15* | 24*
COc1cc(C)c2c(c1C=O)Oc1c(c(C)c(O)c3c1C(O)OC3=O)OC2=O (stereo not given) | 26 | 41* | -38 | 38* | -47 | 4 | 25 | 21 | 14 | 50 | 13 | 8
CC(=O)Nc1ccc2c(c1)C(=O)N(c1ccc(C)cc1)C2=O | -7 | -1 | 1 | 7 | -1 | -6 | . | . | . | . | . | .
CCOc1ccc(S(=O)(=O)NCc2cccnc2)cc1C(C)C | 2 | 6 | 1 | 3 | 2 | 6 | . | . | . | . | . | .
COc1ccc(CCn2c(N)c(C(=O)NCc3ccco3)c3nc4ccccc4nc32)cc1OC | -17 | 45* | -53 | 38* | 9 | 23 | -8 | 4 | -9 | 96* | 5 | -15
Cc1c2cnn(CC(=O)Nc3c(F)c(F)cc(F)c3F)c(=O)c2c(C)n1Cc1ccccc1F | 12 | 86* | -14 | 62* | -53 | 2 | 134* | 24 | 22 | 2 | 7 | 13
COC(=O)Cc1cc(=O)oc2cc(OC)ccc12 | -1 | 1 | -8 | 0 | 2 | 0 | . | . | . | . | . | .
CC1Cc2ccccc2N1C(=O)c1ccc(N2CCCC2)c([N+](=O)[O-])c1 (stereo not given) | 13 | 1 | 3 | 8 | 6 | -2 | . | . | . | . | . | .
COc1ccc(N2CCN(C(=O)c3ccc4c(c3)CCN4S(C)(=O)=O)CC2)cc1 | . | -5 | 1 | 4 | -2 | . | . | . | . | . | . | .
CC(C)(/C=N/O)N(O)C=C1C=CC(=O)C=C1 | -9 | -9 | 2 | 0 | -3 | -4 | . | . | . | . | . | .
Cc1[nH]c2ccccc2c1/C=C/c1nc2ccccc2c(=O)n1-c1cccc([N+](=O)[O-])c1 | -16 | 12 | -50 | -8 | 2 | 7 | . | . | . | . | . | .
O=C(CN1C(=O)/C(=C/c2ccco2)SC1=S)Nc1ccc(O)c(C(=O)O)c1 | 31 | 81* | -16 | 56* | -28 | 12 | 17 | 10 | 9 | 57* | 21* | 11
Cc1cc(C(=O)NN)c2cc(Br)ccc2n1 | -1 | 4 | 1 | -2 | 4 | 1 | . | . | . | . | . | .
COC(=O)c1ccc(NC(=O)c2ccc(NC(=O)c3ccco3)cc2)cc1 | -6 | 96* | 1 | 67* | 102* | 8 | 85* | 7 | 0 | 104* | 6 | -6
COc1cc(S(=O)(=O)Nc2c(C)nn(C)c2C)ccc1NC(C)=O | -3 | -10 | 0 | 3 | -2 | 0 | . | . | . | . | . | .
